Shown are actives, neighbours in structure and some others; about 5.5% of the full set was active somewhere.
WT yeast gro inh: growth inhibition of WT strain, primary screen, mitochondrial fusion inhibitor project, WT and mutant strains, chemical genetic; mitochondrial fusion phenotypic screen; inhibition, % at 10 µM; 2.1% of 190,000 active; AID 1362, 2008; in the data active = inhibition above about 58%; tested in S. cerevisiae
Yeast growth inh: growth inhibitors of yeast BB579 in restrictive medium, primary screen, yeast lifespan-shortening project, S. cerevisiae; OD615, 48 h; inhibition, % at 10 µM; 0.51% of 140,000 active; AID 804, 2007;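 active = inhibition above a set limit, 3 SD over the mean compound inhibition, cut at about 44% in these data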
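controls = amphotericin B 10 µg/mL, positive | assay system = DeaD yeast strain BB579 | schedule = 48 h compound exposure at 30 °C after 4 h preincubation | detection = OD615 turbidity measurement | medium = restrictive CSMM-D medium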
RAM network inh: inhibitors of the yeast RAM network, primary screen, dse1pr::URA3 reporter, 5-FOA selection; S. cerevisiae dse1pr::URA3 reporter, 5-FOA growth OD615, 2 d; analog-sensitive cbk1-as2 kinase mutant strain; inhibition, % at 50 µM; 1.8% of 190,000 active; AID 868, 2007;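 active = inhibition above a set limit, 3 SD over mean compound inhibition, cut at about 8.4% in these data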;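 also: inhibition rescues growth on 5-FOA so higher OD means more RAM inhibition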
Yeast life ext: compounds extending yeast replicative lifespan, primary screen, S. cerevisiae, OD615. inhibition of the nicotinamide effect, % at 10 µM. S. cerevisiae growth with nicotinamide; deaD strain in restrictive glucose medium. AID 775, 2007. 0.68% of 130,000 active;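 active = inhibition above a set limit, placed 3 SD over the median of all compounds, cut at about 26% in these data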
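Assay system: engineered S. cerevisiae DeaD replicative-lifespan strain, galactose-grown log-phase cells; medium: restrictive CSMM-D dextrose medium; also added: nicotinamide, 1.5 mM, co-present with compound; schedule: 48 h compound exposure at 30 °C, humidified; detection: absorbance at 615 nm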
Cl transport mod: KCC2 cotransporter modulators, thallium flux, primary screen, cell-based, HEK293 KCC2, FluoZin-2 fluorescence, MLSMR. Solute carrier family 12 member 5 (Homo sapiens), Q9H2X9. KCC2 cells, thallium flux FluoZin-2 fluorescence. B-score of Tl+ flux slope (higher = more flux/activation; lower = inhibition) at 10 µM. 2.2% of 190,000 active. AID 1456, 2008;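 active = thallium flux slope and its plate-corrected score both differing from the plate sample mean at a set confidence after two filtering rounds, in either direction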;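 also: slope of fluorescence scaled to starting intensity during 10 to 20 s after thallium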
Target sequence (Q9H2X9 whole entry, looked up): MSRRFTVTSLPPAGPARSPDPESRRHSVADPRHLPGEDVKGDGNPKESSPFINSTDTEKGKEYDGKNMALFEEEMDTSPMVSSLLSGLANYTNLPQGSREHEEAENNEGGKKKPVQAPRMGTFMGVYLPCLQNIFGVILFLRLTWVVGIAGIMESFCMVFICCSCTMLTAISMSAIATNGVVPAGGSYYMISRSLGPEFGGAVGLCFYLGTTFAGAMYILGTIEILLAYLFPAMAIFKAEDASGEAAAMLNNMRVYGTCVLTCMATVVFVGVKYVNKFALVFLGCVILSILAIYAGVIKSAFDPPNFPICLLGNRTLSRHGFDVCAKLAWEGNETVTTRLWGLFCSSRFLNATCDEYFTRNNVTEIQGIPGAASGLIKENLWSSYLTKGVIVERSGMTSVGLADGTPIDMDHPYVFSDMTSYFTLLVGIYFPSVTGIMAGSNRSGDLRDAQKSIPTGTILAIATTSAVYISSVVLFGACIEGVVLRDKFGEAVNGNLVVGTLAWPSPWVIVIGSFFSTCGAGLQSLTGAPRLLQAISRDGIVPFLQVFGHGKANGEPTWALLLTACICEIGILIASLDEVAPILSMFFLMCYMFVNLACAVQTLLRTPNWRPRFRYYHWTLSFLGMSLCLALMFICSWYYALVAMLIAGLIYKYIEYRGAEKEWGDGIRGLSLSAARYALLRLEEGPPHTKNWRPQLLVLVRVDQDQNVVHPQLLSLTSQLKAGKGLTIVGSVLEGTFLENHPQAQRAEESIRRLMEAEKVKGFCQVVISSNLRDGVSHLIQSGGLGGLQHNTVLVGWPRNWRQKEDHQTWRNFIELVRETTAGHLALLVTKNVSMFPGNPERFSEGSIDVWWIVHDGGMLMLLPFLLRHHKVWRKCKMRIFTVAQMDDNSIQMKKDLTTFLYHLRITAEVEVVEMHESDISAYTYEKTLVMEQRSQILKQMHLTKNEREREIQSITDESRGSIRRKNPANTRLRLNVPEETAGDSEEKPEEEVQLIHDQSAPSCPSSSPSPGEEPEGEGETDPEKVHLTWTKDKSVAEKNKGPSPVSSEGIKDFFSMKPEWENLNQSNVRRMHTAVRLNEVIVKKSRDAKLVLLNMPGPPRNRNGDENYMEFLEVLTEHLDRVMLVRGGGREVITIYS
RAM 5-FOA: 5-FOA growth of efflux-deficient control yeast, dose response, counter-screen for RAM network inhibitor project, S. cerevisiae, OD615. S. cerevisiae efflux-deficient reporter strain, 5-FOA growth OD615, 2 days. shares compounds with RAM network inh. max inhibition, %. 1,200 tested, under 10 active; call rule not given here
Large screens that a line does not name were inactive (follow-up assays come after a bar, where shown).

O=C(Nc1ccc(Br)cc1)c1cccc(S(=O)(=O)Nc2cnc3ccccc3c2)c1	RAM network inh 15 | RAM 5-FOA inactive
Cc1ccc(N=c2oc3cc(O)ccc3cc2C(N)=O)cc1	RAM network inh 27 | RAM 5-FOA inactive
Cc1ccc(C(=O)Cn2nnc(-c3ccccc3-n3cnnn3)n2)cc1	none
Cc1nc([N+](=O)[O-])cn1Cc1cccc([N+](=O)[O-])c1	none (no result: Yeast growth inh, Yeast life ext)
COc1ccc(NC(=O)C23CC4CC(C2)CC(c2ccccc2)(C4)C3)c(OC)c1	RAM network inh 13 | RAM 5-FOA inactive
Cc1ccc(C)c(OCCOCCN2CC(C)OC(C)C2)c1C (stereo not drawn)	none (no result: Cl transport mod)
O=C(Nc1ccc(F)cc1F)c1cc(=O)n(-c2ccccc2)c(=O)[nH]1	none (no result: Yeast growth inh, Yeast life ext)
COc1ccccc1N/C(=N/S(=O)(=O)c1ccc(C)cc1)c1ccc(Cl)cc1	none
O=C(/C=C/c1cccc([N+](=O)[O-])c1)N1CCN(c2ccccc2F)CC1	none
N#Cc1c(SCc2ccccc2)nc(N2CCOCC2)c2c1CCCC2	RAM network inh 15 (no result: Cl transport mod) | RAM 5-FOA inactive
CC(=O)NCC1(O)CCCC(C)C1 (stereo not drawn)	none (no result: WT yeast gro inh, Yeast growth inh, RAM network inh, Yeast life ext)
COc1ccccc1N1CC=C(c2cccc([N+](=O)[O-])c2)NC1=O	none (no result: WT yeast gro inh, Yeast growth inh, RAM network inh, Yeast life ext)
CCCN(CCC)C(=O)c1ccc2c(=O)n(Cc3ccco3)c(=S)[nH]c2c1	RAM network inh 25 (no result: Yeast growth inh, Yeast life ext) | RAM 5-FOA inactive
O=C(CCn1nc(-c2ccc(Cl)cc2)c2ccccc2c1=O)NN1CCOCC1	none (no result: WT yeast gro inh, Yeast growth inh, RAM network inh, Yeast life ext)
COc1ccc(-c2nc(-c3ccc(O)cc3O)cs2)cc1OC	RAM network inh 12 (no result: Yeast growth inh, Yeast life ext) | RAM 5-FOA inactive
COc1ccc(C(C)(C)C)cc1NC(=O)COC(=O)c1cc(SC)ccc1Cl	RAM network inh 13 | RAM 5-FOA inactive
Cc1nn(Cc2c(Cl)cccc2Cl)c(C)c1NC(=O)Cn1nc([N+](=O)[O-])c(Cl)c1C	RAM network inh 13 | RAM 5-FOA inactive
CCOc1nc(-c2ccccc2)ccc1-c1noc(COc2ccccc2)n1	RAM network inh 17 | RAM 5-FOA inactive
O=C(Nc1ccc(Cl)c([N+](=O)[O-])c1)C(Sc1ccccc1)c1ccccc1 (stereo not drawn)	WT yeast gro inh 80, RAM network inh 15 | RAM 5-FOA inactive
CC(c1ccco1)N(C(=O)c1ccccc1NS(=O)(=O)c1ccc(Cl)cc1)c1ccccn1 (stereo not drawn)	none
NS(=O)(=O)c1ccc(NC(=O)/C=C/c2cn(-c3ccccc3)nc2-c2cccc(Cl)c2)cc1	none (no result: Yeast growth inh, Yeast life ext)
CCOC(=O)CCCSc1nc(-c2ccc3c(c2)OCO3)cc(C(F)(F)F)c1C#N	RAM network inh 14 | RAM 5-FOA inactive
CC(=O)Oc1ccc(N2C(=O)C3C4C=CC(CC4)C3C2=O)cc1[N+](=O)[O-] (stereo not drawn)	none (no result: Yeast growth inh, Yeast life ext)
CCOP(=O)(OCC)C(NC(=O)c1cccs1)C(F)(F)F (stereo not drawn)	none (no result: Yeast growth inh, Yeast life ext)
C=CCOC(=O)C1=C[C@@H](c2csc3ccccc23)C[C@@H](OCc2ccc(CO)cc2)O1	RAM network inh 14 (no result: Yeast growth inh, Yeast life ext) | RAM 5-FOA inactive
CSCCC(NS(=O)(=O)c1ccc2ccccc2c1)C(=O)OCC(=O)c1ccc(C(C)C)cc1 (stereo not drawn)	RAM network inh 15 | RAM 5-FOA inactive
COc1ccc(NC(=O)CN2CCC(n3c(C)nc4cc(F)ccc43)CC2)c(OC)c1	none (no result: Cl transport mod)
CCOC(Cn1ccc(=O)[nH]c1=O)OCC	none (no result: WT yeast gro inh, Yeast growth inh, RAM network inh, Yeast life ext)
Cc1ccc(N=C(NOCc2ccc(Cl)cc2Cl)c2nonc2N)c(C)c1	WT yeast gro inh 68, RAM network inh 13 | RAM 5-FOA inactive
COc1ccc2c(c1)C(=O)/C(=C/C=C/c1ccccc1)CC2	RAM network inh 15 (no result: Yeast life ext) | RAM 5-FOA inactive
COc1ccc(NC(=O)c2cccc(S(=O)(=O)Nc3ccc(Br)cc3)c2)cn1	none
COc1ccc(-c2ccc(-c3noc(C4CCCCC4)n3)c(OC)n2)cc1	RAM network inh 16 | RAM 5-FOA inactive
CCCCc1ccc(NC(=S)Nc2ccc(Cl)c(S(=O)(=O)N(C)C)c2)cc1	WT yeast gro inh 77, RAM network inh 16 | RAM 5-FOA inactive
